Test results reported in ChEMBL document CHEMBL1132176, “Novel A,B,E-ring-modified camptothecins displaying high lipophilicity and markedly improved human blood stabilities” (J Med Chem, 1999).

Legend:
[1] = Stability parameter for the compound at a concentration of 1 uM in human serum albumin(HSA) after 3h; type: ADME; settings: read-out: Lactone
How it was run: (§1)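 Lactone-to-carboxylate hydrolysis followed by HPLC; drug at 1 μM incubated at 37 °C for 3 h in human whole blood, plasma, or PBS (pH 7.4) with or without physiologically relevant levels of HSA or albumin-free RBCs ((5 ± 1) × 10^6 cell/μL). Plasma continuously aerated with blood gas to hold pH 7.5 ± 0.1. Blood kept at 5 °C before start. Value is % lactone remaining.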

[2] = Stability parameter for the compound in mouse blood after 3h; type: ADME; settings: read-out: Lactone
How it was run: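 Drug was incubated in mouse blood at pH 7.4 and 37 °C for 3 h. Blood was kept at 5 °C after drawing and before the start. The percent lactone remaining was measured by HPLC.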

[3] = Equilibrium association (binding) constant interacting with Unilamellar Vesicles of electroneutral DMPC in PBSbuffer at pH 7.4 and 37 C; type: ADME
How it was run: (§2)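 Fluorescence anisotropy titration of 1 μM drug (lactone form) with small unilamellar vesicles, in PBS at pH 7.4 and 37 °C. Anisotropy was read about 1 min after adding drug at each lipid concentration to limit lactone hydrolysis. Adsorption isotherms were constructed, and K was taken from the slopes of double-reciprocal plots, with 10% uncertainty.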

[4] = Stability parameter for the compound at a concentration of 1 uM in whole human blood after 3h; type: ADME; settings: read-out: Lactone; how it was run: as §1
[5] = Stability parameter for the compound in human blood after 3h; type: ADME; settings: read-out: Lactone
[6] = Stability parameter for the compound at a concentration of 1 uM in red blood cells(RBC) after 3h; type: ADME, cell-based; settings: read-out: Lactone; how it was run: as §1
[7] = Equilibrium association (binding) constant interacting with Unilamellar Vesicles of negatively charged DMPG in PBS buffer at pH 7.4 and 37 C; type: ADME; how it was run: as §2
[8] = Stability parameter for the compound at a concentration of 1 uM in plasma after 3h; type: ADME, cell-free; settings: read-out: Lactone; how it was run: as §1
[9] = Stability parameter for the compound at a concentration of 1 uM in phosphate-buffered saline(PBS, pH 7.4) after 3h; type: physicochemical; settings: read-out: Lactone; how it was run: as §1

SMILES	remaining at 3 h, 1 µM [1]	remaining at 3 h [2]	K DMPC [3]	remaining at 3 h, 1 µM [4]	remaining at 3 h [5]	remaining at 3 h, 1 µM [6]	K DMPG [7]	remaining at 3 h, 1 µM [8]	remaining at 3 h, 1 µM [9]
CCC1(O)CC(=O)OCc2c1cc1n(c2=O)Cc2c-1nc1ccccc1c2[Si](C)(C)C(C)(C)C (stereo unspecified)	88.1%	80%	14000 M⁻¹	86.6%	87%	92%	19000 M⁻¹	85%	84.9%
CCC1(O)CC(=O)OCc2c1cc1n(c2=O)Cc2c-1nc1ccc(O)cc1c2[Si](C)(C)C(C)(C)C (stereo unspecified)	82.9%	70%	8000 M⁻¹	84.9%	85%	88.5%	4000 M⁻¹	61.5%	83.1%
CCC1(O)CC(=O)OCc2c1cc1n(c2=O)Cc2c-1nc1ccc(N)cc1c2[Si](C)(C)C(C)(C)C (stereo unspecified)	86.8%	61%	9000 M⁻¹	85.2%	85%	85.5%	9000 M⁻¹	71.1%	83.7%
CCC(O)(CC(=O)O)c1cc2n(c(=O)c1CO)Cc1c-2nc2ccc(N)cc2c1[Si](C)(C)C(C)(C)C (stereo unspecified)			800 M⁻¹				80 M⁻¹		
CCC(O)(CC(=O)O)c1cc2n(c(=O)c1CO)Cc1c-2nc2ccc(O)cc2c1[Si](C)(C)C(C)(C)C (stereo unspecified)			700 M⁻¹				100 M⁻¹		
CCC1(O)CC(=O)OCc2c1cc1n(c2=O)Cc2c-1nc1ccc(N)cc1c2[Si](C)(C)C (stereo unspecified)	81.4%	72%	1400 M⁻¹	56.4%	56%	84.8%	800 M⁻¹	40.3%	82.8%
CC[C@@]1(O)C(=O)OCc2c1cc1n(c2=O)Cc2cc3ccccc3nc2-1 [CAMPTOTHECIN]		20%	100 M⁻¹		7%		100 M⁻¹		
CC[C@@]1(O)C(=O)OCc2c1cc1n(c2=O)Cc2cc3c(CN(C)C)c(O)ccc3nc2-1 [TOPOTECAN]			10 M⁻¹				50 M⁻¹		
